Assay results reported in ChEMBL document CHEMBL4402517, “Rational modification of Mannich base-type derivatives as novel antichagasic compounds: Synthesis, in vitro and in vivo evaluation” (Bioorg Med Chem, 2019).
pIC50: −log10 of the molar value. Activity calls are given as the source filed them. No cut-off for these calls is given here.

Tests used:
Trypanosoma cruzi [1] = assay: Antitrypanosomal activity against Trypanosoma cruzi MHOM/Pe/2011/Arequipa;DTU 5 bloodstream trypomastigote infected in BALB/c mouse assessed as parasitemia reactivation in acute phase at 20 mg/kg/day, po administered for 5 consecutive days starting from day 8 post infection followed by cyclophosphamide induced immunosuppression on day 80 post infection by Neubauer chamber relative to control; assay type: functional
Outline: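 Female BALB/c mice (three per group) were infected i.p. with 5 × 10^5 Arequipa bloodstream trypomastigotes and treated orally at 20 mg/kg/day for 5 days (vehicle 5% DMSO/0.5% HPMC). Once parasitemia was undetectable (day 80 pi), cyclophosphamide 200 mg/kg was given i.p. Bloodstream parasites were then counted to give % reactivation versus untreated controls.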

Trypanosoma cruzi [2] = assay: Antitrypanosomal activity against Trypanosoma cruzi TINF/CH/1956/Tulahuen;DTU 6 epimastigotes measured after 72 hrs by Neubauer hemocytometer; assay type: functional, organism-based; settings: TINF/CH/1956/Tulahuen;DTU 6, 72 h
Trypanosoma cruzi [3] = assay: Antitrypanosomal activity against Trypanosoma cruzi MHOM/Pe/2011/Arequipa;DTU 5 epimastigotes measured after 72 hrs by Neubauer hemocytometer; assay type: functional, organism-based; settings: MHOM/Pe/2011/Arequipa;DTU 5, 72 h
Trypanosoma cruzi [4] = assay: Antitrypanosomal activity against Trypanosoma cruzi IRHOD/CO/2008/SN3;DTU 1 epimastigotes measured after 72 hrs by Neubauer hemocytometer; assay type: functional, organism-based; settings: IRHOD/CO/2008/SN3;DTU 1, 72 h
[5] = Selectivity index, ratio of IC50 for African green monkey Vero cells to IC50 for Trypanosoma cruzi MHOM/Pe/2011/Arequipa;DTU 5; assay type: toxicity; settings: read-out: Selectivity Index
Outline: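 SI = Vero IC50 / epimastigote IC50. Vero cells were grown in RPMI-1640 with 10% FBS, seeded at 0.8 × 10^4 cells/well, exposed to 10.0–200.0 µM for 72 h, then given MTT for 4 h. Epimastigotes were grown in MTL with 10% FBS at 28 °C, 5 × 10^5/mL, exposed to 6.3–50 µM for 48 h, then resazurin for 24 h (570/600 nm). IC50s came from nonlinear regression.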

Trypanosoma cruzi [6] = assay: Antitrypanosomal activity against bloodstream trypomastigote stage of Trypanosoma cruzi IRHOD/CO/2008/SN3;DTU 1 isolated from parasite infected BALB/c Albino mouse cardiac cells after 24 hrs by Neubauer chamber based cell counting method; assay type: functional, organism-based; settings: IRHOD/CO/2008/SN3;DTU 1, 24 h
Outline: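 Bloodstream trypomastigotes were taken by cardiac puncture from infected BALB/c mice and diluted in RPMI + 10% heat-inactivated FBS. At 2 × 10^6/mL they were exposed to 3.1–50.0 µM (lower where needed) for 24 h at 37 °C, 5% CO2, and counted in a Neubauer chamber. Triplicates, at least three experiments; IC50 by nonlinear regression.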

[7] = Selectivity index, ratio of IC50 for African green monkey Vero cells to IC50 for Trypanosoma cruzi MHOM/Pe/2011/Arequipa; DTU 5 trypomastigote forms; assay type: toxicity; settings: read-out: Selectivity Index
Outline: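 Bloodstream trypomastigotes were taken from BALB/c mice by cardiac puncture and diluted in RPMI with 10% FBS at 2 × 10^6/mL. They were incubated with 3.1–50.0 µM for 24 h at 37 °C in 5% CO2 and counted in a Neubauer chamber. Triplicate, at least three experiments; nonlinear regression.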

[8] = Selectivity index, ratio of IC50 for African green monkey Vero cells to IC50 for Trypanosoma cruzi IRHOD/CO/2008/SN3;DTU 1 amastigote forms; assay type: toxicity; settings: read-out: Selectivity Index
Outline: (§1)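 Vero cells (1 × 10^4/well) were infected with trypomastigotes at MOI 10:1 for 24 h and washed with PBS. They were then exposed to 3.1–50 µM for 72 h at 37 °C in 5% CO2, and amastigotes were counted after Giemsa staining. Triplicates in two determinations; nonlinear regression.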

[9] = Selectivity index, ratio of IC50 for African green monkey Vero cells to IC50 for Trypanosoma cruzi TINF/CH/1956/Tulahuen;DTU 6 amastigote forms; assay type: toxicity; settings: read-out: Selectivity Index; outline: as §1
Trypanosoma cruzi [10] = assay: (§2) Antitrypanosomal activity against Trypanosoma cruzi MHOM/Pe/2011/Arequipa;DTU 5 bloodstream trypomastigote infected in BALB/c mouse assessed as parasite-free oesophagus in chronic phase at 20 mg/kg/day, po administered for 5 consecutive days starting from day 70 post infection followed by cyclophosphamide induced immunosuppression on day 80 post infection measured after day 100 post infection by PCR method relative to control; assay type: functional
Outline: (§3)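 Female BALB/c mice (10–12 weeks, three per group) were infected i.p. with 5 × 10^5 Arequipa bloodstream trypomastigotes. Dosing was oral, 20 mg/kg/day for 5 days, as a suspension in 5% DMSO/0.5% HPMC. Cyclophosphamide 200 mg/kg i.p. was given at day 80 pi. At necropsy (day 100) tissues were tested by PCR on the splice leader region (primers TC/TC1, 300 bp). Scored as x/3 mice positive.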

Trypanosoma cruzi [11] = assay: as §2, with “muscle” for “oesophagus”, “acute” for “chronic”, “8” for “70”; assay type: functional; outline: as §3
Trypanosoma cruzi [12] = assay: as §2, with “trypomastigotes” for “trypomastigote”, “stomach” for “oesophagus”, “acute” for “chronic”, “8” for “70”; assay type: functional; outline: as §3
[13] = Toxicity in BALB/c mouse infected with Trypanosoma cruzi MHOM/Pe/2011/Arequipa;DTU 5 bloodstream trypomastigote assessed as decrease in serum uric acid level in acute phase at 20 mg/kg/day, po administered for 5 consecutive days starting from day 8 post infection and measured at day 14 post infection by biochemical analysis relative to control; assay type: organism-based; design: scale not given: the % may be the effect or the level left; settings: in vivo
Outline: (§4)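 Female BALB/c mice (10–12 weeks, 14–20 g; groups of three) were infected i.p. with 5 × 10^5 Arequipa bloodstream trypomastigotes. Dosing was oral at 20 mg/kg/day for 5 days, from day 8 pi (acute) or day 70 pi (chronic), as a 2 mg/ml suspension in 5% DMSO/0.5% HPMC; controls received vehicle. Cyclophosphamide 200 mg/kg i.p. was given at day 80 pi. Serum was collected 2 days post-treatment and at necropsy by cardiac puncture and compared with infected untreated controls.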

[14] = Toxicity in BALB/c mouse infected with Trypanosoma cruzi MHOM/Pe/2011/Arequipa;DTU 5 bloodstream trypomastigote assessed as change in serum alanine aminotransferase level in chronic phase at 20 mg/kg/day, po administered for 5 consecutive days starting from day 70 post infection measured on day 100 post infection relative to control; assay type: organism-based; settings: in vivo; outline: as §4
Trypanosoma cruzi [15] = assay: Antitrypanosomal activity against Trypanosoma cruzi MHOM/Pe/2011/Arequipa;DTU 5 epimastigote assessed as depolarization of mitochondrial membrane at IC50 measured after 72 hrs by rhodamine 123 and acridine orange staining based flow cytometry relative to control; assay type: functional
Outline: (§5)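 They were stained with rhodamine 123 or acridine orange and analysed by flow cytometry. Index of variation = (TM−CM)/CM, from median fluorescence of treated (TM) and untreated (CM) parasites.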

Trypanosoma cruzi [16] = assay: Antitrypanosomal activity against Trypanosoma cruzi MHOM/Pe/2011/Arequipa;DTU 5 epimastigote assessed as inhibition of DNA and RNA levels at IC50 measured after 72 hrs by acridine orange staining based flow cytometry relative to control; assay type: functional; design: scale not given: the % may be the effect or the level left; outline: as §5
Trypanosoma cruzi [17] = assay: Antitrypanosomal activity against Trypanosoma cruzi MHOM/Pe/2011/Arequipa;DTU 5 epimastigote assessed as effect on L-alanine excretion at IC50 after 72 hrs by H NMR method relative to control; assay type: functional, organism-based
Outline: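 Cells were spun at 800 × g for 10 min and culture supernatants analysed by 1H NMR. Catabolite peaks were expressed as % variation versus untreated parasites.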

| Structure (SMILES) | Activity (Trypanosoma cruzi [1]) | pIC50 (Trypanosoma cruzi [2]) | pIC50 (Trypanosoma cruzi [3]) | pIC50 (Trypanosoma cruzi [4]) | selectivity ratio [5] | pIC50 (Trypanosoma cruzi [6]) | selectivity ratio [7] | selectivity ratio [8] | selectivity ratio [9] | Activity (Trypanosoma cruzi [10]) | Activity (Trypanosoma cruzi [11]) | Activity (Trypanosoma cruzi [12]) | Activity [13] | Activity [14] | Activity (Trypanosoma cruzi [15]) | Activity (Trypanosoma cruzi [16]) | Activity (Trypanosoma cruzi [17]) |
| --- | --- | --- | --- | --- | --- | --- | --- | --- | --- | --- | --- | --- | --- | --- | --- | --- | --- |
| O=C(CCN1CCN(c2ccc(Cl)cc2)CC1)c1ccc(O)cc1 | 25% | 4.97 | 4.73 | 4.92 | 5.6 | 5.70 | 141 | 23.2 | 34.5 | 63% | 50% | 50% | <= 10% | > 10% | 67.6% | -5.1% | Active |
| O=C(Cn1ccnc1[N+](=O)[O-])NCc1ccccc1 [BENZNIDAZOLE] | 65% | 4.60 | 4.58 | 4.82 | > 7.6 | 4.48 | > 32.5 | > 45.6 | > 51.7 | 38% | 25% | 25% | <= 30% | > 10% | 15.2% | -4.7% | Active |
| O=C(CCN1CCN(c2ccc(C(F)(F)F)cc2)CC1)c1ccc(O)cc1 | 85% | 4.83 | 4.64 | 4.90 | 4.7 | 5.68 | 123 | 16.2 | 27.4 | 50% | 13% | 13% | <= 20% | > 10% | 54.4% | -4.2% | Active |
